ChEMBL document CHEMBL2057156, “Synthesis and biological evaluation of the first dual tyrosyl-DNA phosphodiesterase I (Tdp1)-topoisomerase I (Top1) inhibitors” (J Med Chem, 2012)
The source made the active and inactive calls. The calls are words filed in the database; no cut-off is given here.

What was measured:
[1] = target: T1, DNA topoisomerase 1 (Homo sapiens) (UniProt P11387); experiment: Inhibition of human recombinant Top1-mediated DNA cleavage by polyacrylamide gel electrophoresis relative to camptothecin; set-up: concentration or dose not given beside the values; conditions: concentration not given here
T1 sequence (whole entry): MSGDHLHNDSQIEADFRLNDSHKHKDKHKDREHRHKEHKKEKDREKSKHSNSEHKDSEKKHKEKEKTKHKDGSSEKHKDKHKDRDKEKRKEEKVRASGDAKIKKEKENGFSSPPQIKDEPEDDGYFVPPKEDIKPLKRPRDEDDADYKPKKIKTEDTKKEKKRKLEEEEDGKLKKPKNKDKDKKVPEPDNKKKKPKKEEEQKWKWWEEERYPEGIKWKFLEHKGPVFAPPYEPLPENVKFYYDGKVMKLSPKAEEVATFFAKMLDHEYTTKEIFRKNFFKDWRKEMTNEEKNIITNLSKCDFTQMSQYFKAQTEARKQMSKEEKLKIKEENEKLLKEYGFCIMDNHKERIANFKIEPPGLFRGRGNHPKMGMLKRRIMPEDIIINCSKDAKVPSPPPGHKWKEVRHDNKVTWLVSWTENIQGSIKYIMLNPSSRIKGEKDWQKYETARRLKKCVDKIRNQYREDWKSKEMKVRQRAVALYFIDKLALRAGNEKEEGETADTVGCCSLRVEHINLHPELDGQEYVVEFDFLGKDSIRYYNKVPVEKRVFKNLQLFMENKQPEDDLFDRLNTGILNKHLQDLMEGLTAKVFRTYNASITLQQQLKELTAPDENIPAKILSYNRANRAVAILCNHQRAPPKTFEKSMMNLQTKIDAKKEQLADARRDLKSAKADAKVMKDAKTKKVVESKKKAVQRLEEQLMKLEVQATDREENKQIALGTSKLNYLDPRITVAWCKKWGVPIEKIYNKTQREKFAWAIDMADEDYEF
Procedure, shortened: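 Baculovirus-purified human recombinant Top1 was incubated for 20 min at 25 °C, with compounds at various concentrations, with about 2 nM of a 117-bp oligonucleotide 3′-end-labeled with [α-³²P]dGTP. Reactions were stopped with 0.5% SDS and run on 20% denaturing PAGE. Cleavage bands were phosphorimaged and graded semiquantitatively against 1 μM camptothecin.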

[2] = Growth inhibition of human NCI60 cells; assay type: functional
[3] = target: T2, Tyrosyl-DNA phosphodiesterase 1 (Homo sapiens, UniProt Q9NUW8); experiment: Inhibition of human recombinant Tdp1 using 5'-[32P]-labeled single-stranded DNA oligonucleotide containing 3'-phosphotyrosine as substrate assessed as prevention of generation of oligonucleotide with free 3'-phosphate after 15 mins by PAGE analysis
[4] = target: T2, Tyrosyl-DNA phosphodiesterase 1; experiment: Inhibition of human Tdp1 in Tdp1-deficient chicken DT40 whole cell extract using 5'-[32P]-labeled single-stranded DNA oligonucleotide containing 3'-phosphotyrosine as substrate after 15 mins by PAGE analysis
[5] = target: T2, Tyrosyl-DNA phosphodiesterase 1; experiment: Binding affinity to human recombinant Tdp1 at 0.4 to 33 uM by surface plasmon resonance spectroscopy analysis
Procedure, shortened: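 Amine-coupled to a CM5 chip to about 4000 RU; before coupling, Tdp1 (1 μM) was preloaded for 20 min with 2 μM 3′-phosphate 14-mer in 10 mM sodium acetate pH 4.5 to shield the active site, then the oligo was stripped with 1 M NaCl. Analyte was injected in 10 mM Hepes, 150 mM NaCl, 0.01% Tween 20, 5% DMSO, pH 7.5, at 30 μL/min, 25 °C. Responses were corrected against a Tdp1-free reference surface, buffer cycles and DMSO calibration.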

T2 sequence (Q9NUW8 whole entry): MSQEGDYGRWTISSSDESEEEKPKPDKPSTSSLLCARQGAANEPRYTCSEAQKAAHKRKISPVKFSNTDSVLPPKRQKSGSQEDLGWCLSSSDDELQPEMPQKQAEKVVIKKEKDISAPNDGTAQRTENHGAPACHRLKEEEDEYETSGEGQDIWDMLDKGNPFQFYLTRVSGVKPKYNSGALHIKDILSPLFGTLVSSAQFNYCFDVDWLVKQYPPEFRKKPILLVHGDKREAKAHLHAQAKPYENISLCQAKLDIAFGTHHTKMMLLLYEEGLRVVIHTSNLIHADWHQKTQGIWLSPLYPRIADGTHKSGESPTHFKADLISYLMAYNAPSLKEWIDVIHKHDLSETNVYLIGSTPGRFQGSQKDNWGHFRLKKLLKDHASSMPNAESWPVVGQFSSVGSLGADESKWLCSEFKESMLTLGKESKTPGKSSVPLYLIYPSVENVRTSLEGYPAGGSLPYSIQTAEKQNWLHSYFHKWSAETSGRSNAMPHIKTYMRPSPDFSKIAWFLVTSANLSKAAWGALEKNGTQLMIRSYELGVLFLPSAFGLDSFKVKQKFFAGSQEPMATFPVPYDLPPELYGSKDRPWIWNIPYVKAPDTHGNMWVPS

COc1cc2c3c(n(CCCNS(=O)(=O)c4ccccc4)c(=O)c2cc1OC)-c1ccccc1C3=O
inhibition [1]: 75%
GI50 [2]: 1.35 µM
IC50 [3]: > 111 µM

O=C1c2cc(-c3ccccc3)ccc2-c2c1c1ccc([N+](=O)[O-])cc1c(=O)n2CCCNS(=O)(=O)c1ccccc1
inhibition [1]: 0%
GI50 [2]: 0.55 µM
IC50 [3]: > 111 µM

COC(=O)c1ccc2c(c1)C(=O)c1c-2n(CCCNS(=O)(=O)c2ccccc2)c(=O)c2cc(OC)c(OC)cc12
inhibition [1]: 0%
GI50 [2]: 12.6 µM
IC50 [3]: > 111 µM

NCCCCCCCCn1c2c(c3ccccc3c1=O)C(=O)c1ccccc1-2
inhibition [1]: 20%
IC50 [4]: 49 µM
IC50 [3]: 48 µM

O=C1c2ccccc2-c2c1c1cc3c(cc1c(=O)n2CCCNS(=O)(=O)c1ccccc1)OCO3
inhibition [1]: 50%
GI50 [2]: 0.617 µM
IC50 [3]: > 111 µM

NCCCCCCn1c2c(c3ccccc3c1=O)C(=O)c1ccccc1-2
inhibition [1]: 50%
IC50 [4]: 35 µM
IC50 [3]: 25 µM

NCCCCCCCn1c2c(c3ccccc3c1=O)C(=O)c1ccccc1-2
inhibition [1]: 0%
IC50 [4]: 31 µM
IC50 [3]: 28.8 µM

NCCn1c2c(c3ccccc3c1=O)C(=O)c1ccccc1-2
inhibition [1]: 75%
IC50 [4]: 78 µM
IC50 [3]: 55.3 µM

O=C1c2ccccc2-c2c1c1ccc([N+](=O)[O-])cc1c(=O)n2CCCNS(=O)(=O)c1ccccc1
inhibition [1]: 100%
GI50 [2]: 0.046 µM
IC50 [3]: > 111 µM

NCCCCCCCCCCn1c2c(c3ccccc3c1=O)C(=O)c1ccccc1-2
inhibition [1]: 0%
IC50 [4]: 21.3 µM
IC50 [3]: 14.1 µM

NCCCn1c2c(c3ccccc3c1=O)C(=O)c1ccccc1-2
Activity [5]: Active
inhibition [1]: 75%
IC50 [4]: 29.5 µM

NCCCCCCCCCCCCn1c2c(c3ccccc3c1=O)C(=O)c1ccccc1-2
inhibition [1]: 0%
IC50 [4]: 33 µM
IC50 [3]: 15.1 µM
